Among the data in ChEMBL document CHEMBL1149253, “Effects of indole fatty alcohols on the differentiation of neural stem cell derived neurospheres” (J Med Chem, 2004) are IC50 and Activity values, retold here.

The source made the active and inactive calls. No cut-off for these calls is given here. Bounds are passed on as bounds.

Assay [1] in a line: Hydroxyl radical scavenging activity after 2 hrs by ABTS competition assay. The format is functional. The gist of the method:
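In the ABTS competition assay, hydroxyl radicals oxidize ABTS to ABTS•+, read by absorbance at 405 nm. IC50 is the concentration giving 50% decrease in ABTS•+ formed. Values are means of triplicate determinations.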

Assay [2] in a line: Differentiation activity of neural stem cell derived neurosphere into neurons at 10 nM after 3 days relative to control. The assay is classed as functional, Homo sapiens. A digest of the protocol: (§1)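 Dissociated neurospheres proliferated for 3 days, then 50–100 spheres were plated on polyornithine coverslips to differentiate, with EGF reduced to 2 ng/mL. Compound (ethanol stock, 0.1% ethanol final; ethanol-only control) was added at plating, or daily at 10 nM in proliferation, differentiation or both phases. Spheres were fixed in 4% PFA and immunostained for MAP2/TUJ1 (neurons) and GFAP (astrocytes). Confocal counts were expressed as % of TO-PRO-3-stained cells; >10 spheres per condition, 3–4 independent experiments.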

The species named for assay [3] is Homo sapiens. As to the kind of experiment: Effect on neural stem cell derived neurospheres assessed as differentiation into astrocytes at 10 nM after 3 days. The assay is classed as functional. A digest of the protocol:
as §1

The species named for assay [4] is Homo sapiens. Briefly: Mitotic effect on neuronal precursors in neural stem cell derived neurospheres assessed by BrdU incorporation. The format is functional. (In general: Incorporation of labelled thymidine or its analogues reports DNA synthesis.)
Assay [5] can be described thus: Decrease in Notch1 mRNA expression in neural stem cell derived neurospheres during differentiation phase at 10 nM by semi-quantitative RT-PCR. The format is functional. Details: scale not given: the % may be the effect or the level left. The settings on record: Homo sapiens. A digest of the protocol: (§2)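 Neurospheres were treated with or without compound at 10 nM during the differentiation phase. Total RNA was then isolated. cDNA was made from 3 μg RNA with M-MLV reverse transcriptase and random hexamers at 37 °C for 1 h. One-tenth of the cDNA was amplified by Taq PCR with gene-specific Notch primers, using GAPDH as internal control (94/55/72 °C, 30 s each). Products were resolved on a 1% agarose gel with ethidium bromide.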

Assay [6] in a line: Decrease in Notch2 mRNA expression in neural stem cell derived neurospheres during differentiation phase at 10 nM by semi-quantitative RT-PCR. The assay is classed as functional. Details: scale not given: the % may be the effect or the level left. The settings on record: Homo sapiens. The gist of the method: as §2
Assay [7] is described as follows: Decrease in Notch3 mRNA expression in neural stem cell derived neurospheres during differentiation phase at 10 nM by semi-quantitative RT-PCR. The format is functional. Set-up: scale not given: the % may be the effect or the level left. The settings on record: Homo sapiens. The gist of the method:
as §2

Assay [8] in a line: Decrease in Notch4 mRNA expression in neural stem cell derived neurospheres during differentiation phase at 10 nM by semi-quantitative RT-PCR. The format is functional. Conditions: Homo sapiens. Set-up: scale not given: the % may be the effect or the level left. The gist of the method: as §2
The nature of assay [9]: Effect on neural stem cell derived neurospheres during proliferation phase assessed as increase in number of MAP2 positive cells at 10 nM after 3 days. The format is functional, Homo sapiens. A digest of the protocol: as §1
A short description of assay [10]: Effect on neural stem cell derived neurospheres during differentiation phase assessed as increase in number of MAP2 positive cells at 10 nM after 3 days. The format is functional, Homo sapiens. A digest of the protocol: as §1
Assay [11] is described as follows: Effect on neural stem cell derived neurospheres during proliferation and differentiation phase assessed as increase in number of MAP2 positive cells at 10 nM. The assay is classed as functional, Homo sapiens. A digest of the protocol: as §1

With `COc1cccc2c(CCCCCCCCCCCCCCCCO)c[nH]c12`, the IC50 (in general, the concentration that gives 50% inhibition) in [1] is 26 µM.

`COc1ccc2c(CCCCCCCCCCCCCCO)c[nH]c2c1` returned an Activity in assay [2] of 82%. For the compound `OCCCCCCCCCCCCc1c[nH]c2ccccc12`, the Activity in assay [2] is reported as 124%. Take `COc1ccc2[nH]cc(CCCCCCCCCCCCO)c2c1`: in [2], the Activity was determined as 108%. Same read-out and setting: with `OCCCCCCCCCCCCCCc1c[nH]c2ccccc12` the figure was 118%; with `COc1cccc2[nH]cc(CCCCCCCCCCO)c12`, 95%. With `OCCCCCCCCCCc1c[nH]c2ccccc12`, the Activity in [2] turned out to be 115%. Take `CCCCCCCCCCCCCCCc1c[nH]c2ccc(OC)cc12`: the concentration for half-maximal inhibition (IC50) in [1] amounted to 207 µM. `COc1ccc2[nH]cc(CCCCCCCCCCCCCCCCCCO)c2c1OC` came in with an Activity in [2] of 106%. Compound `COc1ccc2[nH]cc(CCNC(C)=O)c2c1` [MELATONIN] yielded a concentration for half-maximal inhibition (IC50) in assay [1] of 211 µM. This compound showed an Activity in assay [2] of 119%. For `COc1cccc2[nH]cc(CCCCCCCCCCCCCCCCCCO)c12`, in [2], the Activity is reported as 110%. Compound `COc1ccc2c(CCCCCCCCCCO)c[nH]c2c1` had an Activity in [2] of 110%. `COc1cccc2[nH]cc(CCCCCCCCCCCCCCCCO)c12` registered an IC50 in [1] of 23 µM. The Activity in [2] came out at 133%. Turning to `COc1ccc2c(CCCCCCCCCCCCCCCCCCO)c[nH]c2c1`, in assay [2], the Activity was determined as 156%. Consider `Cc1c(C)c2c(c(C)c1O)CCC(C)(C(=O)O)O2` (centres undefined) [TROLOX], for which the IC50 in assay [1] is 600 µM.

With `COc1ccc2[nH]cc(CCCCCCCCCCCCCCCCCCO)c2c1`, the result in the assay filed under Homo sapiens [3] and in the assay filed under Homo sapiens [4] was inactive. In addition, the Activity is 169% in [2]; more than 70% in assay [5]; more than 70% in assay [6]; more than 70% in assay [7]; 19% in assay [8]; “<=90%” in [9]. For the same compound, the Activity entry in assay [10] and in assay [11] was “<=90%” each time. `OCCCCCCCCCCCCCCCCCCc1c[nH]c2ccccc12`: the Activity in assay [2] is 113%. `COc1ccc2c(CCCCCCCCCCCCCCCCO)c[nH]c2c1` displayed an IC50 in assay [1] of 34 µM. Also, the Activity in [2] is on record as 135%. On to `COc1ccc2c(CCCCCCCCCCCCO)c[nH]c2c1`, for which the Activity in assay [2] is given as 67%.

For the compound `COc1ccc2[nH]cc(CCCCCCCCCCO)c2c1`, the Activity in [2] amounted to 109%.

In assay [2], `OCCCCCCCCCCCCCCCCc1c[nH]c2ccccc12` yielded an Activity of 144%. `COc1cc2[nH]cc(CCCCCCCCCCCCCCCCO)c2cc1OC` had an IC50 in [1] of 34 µM. This compound also showed an Activity in [2] of 113%. For `COc1ccc2[nH]cc(CCCCCCCCCCCCCCCCO)c2c1`, in that order: 34 µM and 168%. Turning to `COc1cc2[nH]cc(CCCCCCCCCCCCCCCCCCO)c2cc1OC`, the Activity in assay [2] was found to be 116%. In assay [1], `COc1ccc2[nH]cc(CCCCCCCCCCCCCCCCO)c2c1OC` had a half-inhibitory concentration (IC50) of 17 µM. This compound registered an Activity in assay [2] of 118%.

Compound `COc1cccc2[nH]cc(CCCCCCCCCCCCCCO)c12` had an Activity in assay [2] of 118%. In [2], `COc1ccc2[nH]cc(CCCCCCCCCCCCCCO)c2c1` yielded an Activity of 143%. `COc1cccc2[nH]cc(CCCCCCCCCCCCO)c12`: in [2], the Activity was determined as 98%. `CC1=C(CCCCCCCCCCCCCCCO)C(C)(C)CCC1=O`: the outcome in assay [1] was inactive.
